Experimental data taken from publication PMC7366207 (Journal of Antimicrobial Chemotherapy, 2020).
Values belong to the compound of their own block, whether it stands above or below them.

How the values were obtained:
[1] = Last oral lead-in cabotegravir trough; assay type: in vivo, human; conditions: for Low-versus-normal fold-change between mean cabotegravir trough concentrations: last oral trough on Day 1 (oral 30 mg); for Mean cabotegravir trough concentration: last oral trough on Day 1
Outline: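 Human PK in LATTE-2 (4-weekly arm): daily oral 30 mg plus abacavir/lamivudine for 20 weeks. Day 1 trough taken 20–28 h after the last home oral dose. Plasma drug measured by validated LC-MS (LLOQ 25 ng/mL). Predicted UGT1A1 activity: normal with no *6/*28/*37 (*36 counted as wild type), reduced with one copy, low with two. Fold-change taken as the ratio of mean troughs.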

[2] = assay type: in vivo, human; conditions: oral 30 mg/day, steady state
UGT1A9 = conditions: cited from earlier work
[3] = assay type: in vivo, human; conditions: LATTE
Outline: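 LATTE participants received oral drug 10, 30 or 60 mg once daily with two nucleoside analogues for 24 weeks, then with rilpivirine 25 mg daily to Week 72. Maximum on-treatment change from baseline in serum ALT and total bilirubin, regardless of dose, measured centrally as multiples of ULN. Linear regression on predicted UGT1A1/UGT1A9 activity, with covariates kept if P<0.05.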

UGT1A1 = conditions: cited from earlier work
[4] = tested on: uridine 5′-diphospho-glucuronosyltransferase (UGT); conditions: cited from earlier work
[5] = cited from earlier work
cytochrome P450 3A4 = conditions: cited from earlier work
[6] = oral dolutegravir 50 mg/day; same allele and activity definitions; cited from earlier work
[7] = fast versus normal predicted UGT1A9 activity
[8] = low versus normal predicted UGT1A1 activity
[9] = oral 10, 30 and 60 mg, fast versus normal predicted UGT1A9 activity
[10] = oral 10, 30 and 60 mg, low versus normal predicted UGT1A1 activity

- Low-versus-normal fold-change between mean cabotegravir trough concentrations ([1]; 4 weekly group): 1.57 fold
- Mean cabotegravir trough concentration ([1]; 4 weekly group, low predicted UGT1A1 activity): 6.11 µg/mL
- Mean cabotegravir trough concentration ([1]; 4 weekly group, normal predicted UGT1A1 activity): 3.88 µg/mL
- Low-versus-normal fold-change between mean cabotegravir trough concentrations ([1]; 8 weekly arm): 1.19 fold
- Mean cabotegravir trough concentration ([1]; 8 weekly arm, low predicted UGT1A1 activity): 5.10 µg/mL
- Mean cabotegravir trough concentration ([1]; 8 weekly arm, normal predicted UGT1A1 activity): 4.28 µg/mL
- Association of predicted UGT1A9 activity with exposure measures [2]: not significantly associated
- Elevation in oral AUCtau associated with low predicted UGT1A1 activity [2]: 41%
- Elevation in oral Cmax associated with low predicted UGT1A1 activity [2]: 28%
- AUCtau, fold-change in exposure (fast versus normal) [2, 7]: 1.04 fold
- Cmax, fold-change in exposure (fast versus normal) [2, 7]: 1.03 fold
- Ctau, fold-change in exposure (fast versus normal) [2, 7]: 0.98 fold
- AUCtau, fold-change in exposure (low versus normal) [2, 8]: 1.41 fold
- Cmax, fold-change in exposure (low versus normal) [2, 8]: 1.28 fold
- Ctau, fold-change in exposure (low versus normal) [2, 8]: 1.50 fold
- Tbili change from BL, fold-change (fast versus normal) [3, 9]: 0.69 fold
- Tbili maximum change from baseline, fold-change (low versus normal) [3, 10]: 2.45 fold
SMILES: C[C@H]1CO[C@@H]2Cn3cc(C(=O)NCc4ccc(F)cc4F)c(=O)c(O)c3C(=O)N12 [cabotegravir]
- Metabolism by UGT1A9 (UGT1A9): minor contribution by UGT1A9
- ALT change from BL, fold-change (fast versus normal) [3, 9]: 1.68 fold
- ALT maximum change from baseline, fold-change (low versus normal) [3, 10]: 0.68 fold
- Association of predicted UGT1A1 activity with maximum change in ALT ([3]; oral any dose): no significant association
- Participants with maximum on-treatment ALT elevation ≥3× ULN ([3]; among the 5 participants with Tbili increases of 1.5× ULN or greater): none
- Effect on UGT1A1 expression or activity (UGT1A1): does not functionally affect UGT1A1 expression or activity
- Metabolism by UGT1A1 (UGT1A1): primarily metabolized by UGT1A1
- Inhibition or induction of UGT [4]: not an inhibitor or inducer
- Aqueous solubility [5]: low aqueous solubility

SMILES: C[C@@H]1CCO[C@H]2Cn3cc(C(=O)NCc4ccc(F)cc4F)c(=O)c(O)c3C(=O)N12 [dolutegravir]
- Contribution of cytochrome P450 3A4 to metabolism (cytochrome P450 3A4): ~30%
- Increase in AUCtau associated with low UGT1A1 activity [6]: 46%
- Increase in Cmax associated with low UGT1A1 activity [6]: 32%
